Measured values as given in the RNAGym collection of RNA variant scans (doi:10.1126/science.aae0568).
Fewer inactive variants are shown than the library holds.

B1: tRNA (parent)
chain: GUUCCGUUGGCGUAAUGGUAACGCGUCUCCCUCCUAAGGAGAAGACUGCGGGUUCGAGUCCCGUACGGAACG

Variants of: B1
Assay: yeast fitness relative to wild type (ratio to wild type); higher = fitter; tRNA-Arg(CCU), competitive growth, 37 C, YPD
How it was run: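 Changes in genotype frequencies gave Darwinian fitness relative to wild type. Frequencies were read by 100-nucleotide paired-end sequencing of gene amplicons before and after pooled Saccharomyces cerevisiae strains, carrying tRNA-Arg(CCU) gene variants at the native locus, were competed in YPD at 37°C for 24 hours in six replicates. A genotype was kept only with ≥ 100 starting reads, and estimates < 0.5 were set to 0.5.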

Variant | yeast fitness
C4G A14U G23A G56C | ≤ 0.5
C4G G67A | 0.913
C4G G67C | 0.883
C4G C5G C11A G38A G67A | ≤ 0.5
C4G C24U U35C C66U | 0.559
C4G C34G A43U A70C | ≤ 0.5
C4G G44A A45C G63A | ≤ 0.5
C4G C31A G58A | 0.635
C4G G6C C34G A42G G63C | ≤ 0.5
C4G A14U C31U G44A C46U C49U | ≤ 0.5
C4G U8C C22G A42C C49U A57C | 0.676
C4G C29G A36C A37U G38A A40C A45G G51A | ≤ 0.5
C4G C22G A43U A57C U59C | ≤ 0.5
C4G A20C C30A C31G C34A A37G C49A A57C | ≤ 0.5
C4G C22G G52C G68C | 0.575
C4G U8C G25A A42U | ≤ 0.5
C4G C5U C55U | 0.544
C4G C5G C11A A69C A70C | ≤ 0.5
C4G G23A C55A C61A | 0.667
C4G C24G C34U U47A G48C C60U | 0.521
C4G C29G C66U | 0.588
C4G A21G A36U | ≤ 0.5
C4G C62A G67C | ≤ 0.5
C4G C11U A40C A57U | 0.623

Variant | yeast fitness
C4G C5A A21C U54A A65U A69C | ≤ 0.5
C4G G9A C49A C55U | ≤ 0.5
C4G C55U C66G | ≤ 0.5
C4G G17C A43C G51A | ≤ 0.5
C4G C22G G67C | 0.528
C4G C55U C61A | ≤ 0.5
C4G A40U A45U | 0.546
C4G C30G C33A C61G | ≤ 0.5
C4G C30U | 0.852
C4G C30A | 0.679
C4G A40C G68C | ≤ 0.5
C4G C11G U64A | ≤ 0.5
C4G A15C A57U C61G | ≤ 0.5
C4G C27A C46U | 0.539
C4G C22G C29A | ≤ 0.5
C4G C24A C46U C60A | 0.521
C4G G6A C11U G23A A43G | ≤ 0.5
C4G G10C U35C G38U C46G | ≤ 0.5
C4G G18C A42U C46G | ≤ 0.5
C4G C5G A14G A43G | ≤ 0.5
C4G C11G C34U G38A G44C | ≤ 0.5
C4G C11G C55U G63A | ≤ 0.5
C4G A20U C29U C49U | ≤ 0.5
C4G G10C G12A A36C U54G C60U A70G | 0.615

Variant | yeast fitness
C4G U7C A45U G48C | ≤ 0.5
C4G A45U G48C | 0.501
C4G A36G A45C C61U C62G | ≤ 0.5
C4G U7A U19C A20C C24U U53C | ≤ 0.5
C4G G17A G50A C55U G67C | ≤ 0.5
C4G G12U A14C U16C C49U A65G | ≤ 0.5
C4G G12A C27A C31A G52A G58C A70G | ≤ 0.5
C4G C22U C49A | ≤ 0.5
C4G A15C C66U | 0.539
C4G C5A C27A C34A A42U | ≤ 0.5
C4G C11A U35A A45G C49U U59G G67U | ≤ 0.5
C4G C62U A69U | 0.672
C4G G18C G58C C61U G68A | 0.615
C4G C5U A40G | 0.526
C4G A37U G58C C60A | ≤ 0.5
C4G G18A A45C | ≤ 0.5
C4G A40U C49A C55U | 0.515
C4G A36U C66G | ≤ 0.5
C4G G10C G12C A21C G48C A57G G68C | 0.519
C4G C31A | 0.817
C4G C11G C55U C61A | 0.567
C4G G38A C55U C60G | ≤ 0.5
C4G A15U A40C | ≤ 0.5
C4G G17C C33G U59C | ≤ 0.5

Variant | yeast fitness
C4G A57G C61U | 0.629
C4G A37C G51A | 0.628
C4G A40G G56C | 0.537
C4G C29G A36C A37U A40C A45G G51A A70U | ≤ 0.5
C4G G18A A57C | ≤ 0.5
C4G U8C C24G U47C | ≤ 0.5
C4G C29G C49U C60G | ≤ 0.5
C4G C34U G41A | ≤ 0.5
C4G G12U A14C A57G | ≤ 0.5
C4G C5U G44C | ≤ 0.5
C4G A20U C22G A37C A43C A65G | ≤ 0.5
C4G G6A U13G A14G A69U | ≤ 0.5
C4G G10U A14U C24U C33U G52A | 0.544
C4G C27A C46U G58C A70C | ≤ 0.5
C4G U8C A15G C22G G23A C49A | ≤ 0.5
C4G C49G | 0.682
C4G C49A | 0.541
C4G C49U | 0.933
C4G G18C A57C | ≤ 0.5
C4G U8A G12A G58A | ≤ 0.5
C4G C30A A42C | ≤ 0.5
C4G C24A C34A U47C | ≤ 0.5
C4G C49G G56U U64C A65C A70C | 0.635
C4G C31G A70C | 0.537

Variant | yeast fitness
C4G G17A A36U | 0.691
C4G C55G | 0.612
C4G C55A | 0.778
C4G A15C | 0.719
C4G A15U | 0.824
C4G C11A U35A C49U U59G G67U | 0.554
C4G C5U C11U | 0.505
C4G C34G | 0.574
C4G C34U | 0.624
C4G C30U A42U G50C G63C | ≤ 0.5
C4G C5U U16A C34A C66A | ≤ 0.5
C4G C29G A37U C49A G58C | 0.502
C4G C33G A40G | 0.528
C4G C11A C29U C33U U54C | ≤ 0.5
C4G C5U A20U G39C A40G A70U | ≤ 0.5
C4G U8C G25A A42U A69C | ≤ 0.5
C4G G17C C33A G56C A70C | 0.542
C4G C5G C34G A57G A65G C66U | ≤ 0.5
C4G C27A U32G G39U G41C C66G | ≤ 0.5
C4G C11U C29U A45U | ≤ 0.5
C4G A15U A40C C60A C61G A65C | ≤ 0.5
C4G C24U C33G G48A C49U | ≤ 0.5
C4G A40G A42U | ≤ 0.5
C4G C5G G39A C49A | ≤ 0.5

Variant | yeast fitness
C4G U8C C24G C30G A43C | ≤ 0.5
C4G A15C U26G G41C U47C G68C | ≤ 0.5
C4G G17A C34A A43G G68A | ≤ 0.5
C4G C29G C60A G67C | 0.564
C4G C11G G41C U59G A70G | ≤ 0.5
C4G A36C A37G U64A | ≤ 0.5
C4G U7G A69U | ≤ 0.5
C4G A21G A45U C49U U64C C66U | ≤ 0.5
C4G G25A A45G | ≤ 0.5
C4G G58C C62U | 0.651
C4G C11U C22G A40U A43G U53C A70G | ≤ 0.5
C4G A45U G48C C49G | ≤ 0.5
C4G C29U C30G G39C | ≤ 0.5
C4G C27G C34G G51A | ≤ 0.5
C4G C5G C31A U35C | ≤ 0.5
C4G G44C C49G G56A C61G A65U A69G | 0.641
C4G U7G G12C A20U G63A C66A | ≤ 0.5
C4G G9A A45C A57C G58C | ≤ 0.5
C4G C27G | 0.816
C4G C11U A69U | 0.539
C4G C11G U13A U59G C61G | ≤ 0.5
C4G A21G C34U G44C C55G | ≤ 0.5
C4G C34G A40G G68A | ≤ 0.5
C4G C31U C55A | ≤ 0.5

Variant | yeast fitness
C4G C5U U47A C55U A57C | ≤ 0.5
C4G C34U C66G | ≤ 0.5
C4G C27U G41C | ≤ 0.5
C4G U7A C29U | 0.504
C4G G9C G52A G63C | ≤ 0.5
C4G A21C | 0.609
C4G A36U C46U | 0.59
C4G G17A C55G A70U | ≤ 0.5
C4G G10A U13A U26G C27G C29U C33U U53C C61U | ≤ 0.5
C4G C5A C24U C61U C66U A70C | 0.514
C4G G17A C61U | 0.56
C4G C22G C24U G41A G67U | ≤ 0.5
C4G C31G C55U | 0.516
C4G C22G C24U G41A A57U C66A | ≤ 0.5
C4G C30A G52C C66U | ≤ 0.5
C4G G39C | 0.747
C4G C49U C66U | 0.681
C4G G6A C24U A40U C49A | ≤ 0.5
C4G G9A G50C | 0.642
C4G C30A C62G | ≤ 0.5
C4G G9C G41A U53C C55U U59A A70U | ≤ 0.5
C4G G6A | 0.977
C4G G17A G25C C66U | ≤ 0.5
